Key:
Format in all cases: functional
[1] = Growth inhibition of human TK10 cells assessed as cell growth at 10^-6 M incubated for 48 hrs by sulforhodamine B assay; conditions: TK-10, 48 h, read-out: Activity
[2] = Growth inhibition of human HOP92 cells assessed as cell growth at 10^-8 M incubated for 48 hrs by sulforhodamine B assay; conditions: HOP-92, 48 h, read-out: Activity
[3] = Growth inhibition of human HOP92 cells incubated for 48 hrs by sulforhodamine B assay; conditions: HOP-92, 48 h
Method in brief: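 Cells seeded at 5,000–40,000/well according to doubling time and preincubated 24 h at 37 °C, 5% CO2. Time-zero plates were TCA-fixed. DMSO concentrate was diluted in medium with 50 µg/ml gentamicin to give five concentrations (10-fold or ½ log steps), then exposed 48 h. Cells were TCA-fixed, stained with 0.4% SRB and read at 515 nm. Percent growth was taken against time-zero and control; GI50, TGI and LC50 derived.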

[4] = tested on: HT-29; assay: Growth inhibition of human HT-29 cells assessed as cell growth at 10 uM incubated for 48 hrs by sulforhodamine B assay; conditions: HT-29, 48 h, read-out: Activity
[5] = tested on: NCI-H522; assay: Growth inhibition of human NCI-H522 cells assessed as cell growth at 10^-7 M incubated for 48 hrs by sulforhodamine B assay; conditions: NCI-H522, 48 h, read-out: Activity
[6] = Growth inhibition of human BT549 cells assessed as cell growth at 10 uM incubated for 48 hrs by sulforhodamine B assay; conditions: BT-549, 48 h, read-out: Activity
Method in brief: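 One-dose screen at 10 µM final. Cells are plated at 5,000–40,000 per well according to doubling time and preincubated 24 h at 37 °C, 5% CO₂. Compound (DMSO stock diluted in medium with 50 µg/ml gentamicin) is then added for 48 h. Growth percent is read by sulforhodamine B staining, absorbance at 515 nm.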

[7] = tested on: ACHN; assay: Growth inhibition of human ACHN cells assessed as cell growth at 10^-6 M incubated for 48 hrs by sulforhodamine B assay; conditions: read-out: Activity
Method in brief: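 Five-dose assay: five concentrations from 10-fold or ½-log serial dilutions. Cells are plated at 5,000–40,000 per well according to doubling time, grown 24 h, then exposed 48 h at 37 °C, 5% CO₂. Fixed with cold 50% TCA (final addition) for 60 min at 4 °C and stained with 0.4% SRB in 1% acetic acid. Bound dye is solubilized in 10 mM Tris base and read at 515 nm. GI₅₀ is where [(Ti−Tz)/(C−Tz)]×100 = 50, with a time-zero plate as Tz.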

[8] = Growth inhibition of human SF539 cells assessed as cell growth at 10^-5 M incubated for 48 hrs by sulforhodamine B assay; conditions: SF-539, 48 h, read-out: Activity
[9] = Growth inhibition of human HL-60(TB) cells assessed as cell growth at 10 uM incubated for 48 hrs by sulforhodamine B assay; conditions: HL-60, 48 h, read-out: Activity
[10] = Growth inhibition of human RPMI8226 cells assessed as cell growth at 10^-6 M incubated for 48 hrs by sulforhodamine B assay; conditions: RPMI-8226, 48 h, read-out: Activity
[11] = tested on: MCF7; assay: Growth inhibition of human MCF7 cells assessed as cell growth at 10^-4 M incubated for 48 hrs by sulforhodamine B assay; conditions: MCF7, 48 h, read-out: Activity
[12] = tested on: NCI-H23; assay: Growth inhibition of human NCI-H23 cells assessed as cell growth at 10^-5 M incubated for 48 hrs by sulforhodamine B assay; conditions: NCI-H23, 48 h, read-out: Activity
[13] = Growth inhibition of human HL-60(TB) cells assessed as cell growth at 10^-4 M incubated for 48 hrs by sulforhodamine B assay; conditions: HL-60, 48 h, read-out: Activity
Method in brief: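 Cells plated at 5,000–40,000/well according to doubling time and preincubated 24 h at 37 °C, 5% CO₂, with time-zero plates TCA-fixed. Drugs were kept as DMSO concentrates at 400× the top concentration and diluted in medium with 50 µg/ml gentamicin. Five 10-fold or ½-log dilutions were run for 48 h, followed by SRB staining and A515. Percent growth = (Ti−Tz)/(C−Tz)×100, or (Ti−Tz)/Tz×100 when Ti<Tz.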

[14] = tested on: Malme-3M; assay: Growth inhibition of human MALME-3M cells incubated for 48 hrs by sulforhodamine B assay
Method in brief: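 Cells were plated at 5,000–40,000 per well according to doubling time and preincubated 24 h at 37 °C in 5% CO2; time-zero plates were then TCA-fixed. Five concentrations (10-fold or ½-log dilutions, DMSO stock) were incubated 48 h. Cells were TCA-fixed, stained with 0.4% SRB and read at 515 nm. GI50 was taken where [(Ti−Tz)/(C−Tz)]×100 = 50.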

[15] = tested on: NCI/ADR-RES; assay: Growth inhibition of human NCI/ADR-RES cells assessed as cell growth at 10^-8 M incubated for 48 hrs by sulforhodamine B assay; conditions: read-out: Activity
[16] = Growth inhibition of human TK10 cells assessed as cell growth at 10^-8 M incubated for 48 hrs by sulforhodamine B assay; conditions: TK-10, 48 h, read-out: Activity
[17] = Growth inhibition of human OVCAR3 cells assessed as cell growth at 10^-8 M incubated for 48 hrs by sulforhodamine B assay; conditions: OVCAR-3, 48 h, read-out: Activity
[18] = Growth inhibition of human HOP62 cells assessed as cell growth at 10^-4 M incubated for 48 hrs by sulforhodamine B assay; conditions: HOP-62, 48 h, read-out: Activity
[19] = tested on: NCI-H226; assay: Growth inhibition of human NCI-H226 cells assessed as cell growth at 10^-8 M incubated for 48 hrs by sulforhodamine B assay; conditions: NCI-H226, 48 h, read-out: Activity
[20] = tested on: M14; assay: Growth inhibition of human M14 cells assessed as cell growth at 10^-8 M incubated for 48 hrs by sulforhodamine B assay; conditions: M14, 48 h, read-out: Activity
[21] = tested on: CCRF-CEM; assay: Growth inhibition of human CCRF-CEM cells incubated for 48 hrs by sulforhodamine B assay
Method in brief: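 Leukemia line in the five-dose format: five concentrations from 10-fold or ½-log serial dilutions. Plated at 5,000–40,000 cells per well, preincubated 24 h, then compound added for 48 h at 37 °C, 5% CO₂. Sulforhodamine B absorbance read at 515 nm. Growth is computed against time-zero (Tz) and control (C) readings; GI₅₀ is where [(Ti−Tz)/(C−Tz)]×100 = 50.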

[22] = Growth inhibition of human prostate cancer cells incubated for 48 hrs by sulforhodamine B assay; conditions: Cancer cell lines; for CC50: read-out: LC50 (the source's name)
[23] = read-out: LC50 (the source's name)
[24] = read-out: pLC50 (the source's name) (converted)

SMILES	growth at 1 µM [1] [%]	growth at 0.01 µM [2] [%]	GI50 ([3]; read-out: GI50) [µM]	LC50 (concentration killing 50% of starting cells) ([3]; read-out: LC50) [µM]	TGI ([3]; read-out: TGI) [µM]	GI50 ([3]; read-out: pGI50 (converted)) [µM]	LC50 (concentration killing 50% of starting cells) ([3]; read-out: pLC50 (converted)) [µM]	TGI ([3]; read-out: pTGI (converted)) [µM]	growth at 10 µM [4] [%]	growth at 0.1 µM [5] [%]	growth at 10 µM [6] [%]	growth at 1 µM [7] [%]	growth at 10 µM [8] [%]	growth at 10 µM [9] [%]	growth at 1 µM [10] [%]	growth at 100 µM [11] [%]	growth at 100 µM [13] [%]	GI50 ([14]; read-out: GI50) [µM]	TGI ([14]; read-out: TGI) [µM]	GI50 ([14]; read-out: pGI50 (converted)) [µM]	further results
Clc1ccc(-c2nc(Nc3ccc(-c4nc5ccccc5[nH]4)cc3)nc(N3CCOCC3)n2)cc1	110	90	1.3	5.61	2.7	1.29	5.62	2.69	-78.6	95	-73.6	53	-87	-81.4	-20	-17	-45	2.1	3.86	2.09	growth at 10 µM [12]: -66%; TGI ([14]; read-out: pTGI (converted)): 3.89 µM; growth at 0.01 µM [15]: 98%; growth at 0.01 µM [16]: 93%; growth at 0.01 µM [17]: 99%; growth at 100 µM [18]: -26%; growth at 0.01 µM [19]: 101%; growth at 0.01 µM [20]: 94%; GI50 ([21]; read-out: GI50): 0.259 µM; TGI ([21]; read-out: TGI): 0.687 µM; GI50 ([21]; read-out: pGI50 (converted)): 0.257 µM; TGI ([21]; read-out: pTGI (converted)): 0.692 µM; GI50 [22]: 0.41 µM; TGI [22]: 1.49 µM; CC50 [22]: 4.33 µM
c1ccc2[nH]c(-c3ccc(Nc4nc(N5CCCCC5)nc(N5CCOCC5)n4)cc3)nc2c1	105	92	1.99	9.34	4.32	2	9.33	4.37	-28.1	97	23.1	90	-28	-22.7	87	-5	-22	1.87	3.57	1.86	growth at 10 µM [12]: 6%; CC50 [14, 23]: 6.81 µM; CC50 [14, 24]: 6.76 µM; TGI ([14]; read-out: pTGI (converted)): 3.55 µM; growth at 0.01 µM [15]: 99%; growth at 0.01 µM [16]: 96%; growth at 0.01 µM [17]: 103%; growth at 100 µM [18]: -55%; growth at 0.01 µM [19]: 84%; growth at 0.01 µM [20]: 95%; GI50 ([21]; read-out: GI50): 3.25 µM; CC50 [21, 23]: > 100 µM; TGI ([21]; read-out: TGI): > 100 µM; GI50 ([21]; read-out: pGI50 (converted)): 3.24 µM; CC50 [21, 24]: > 100 µM; TGI ([21]; read-out: pTGI (converted)): > 100 µM; GI50 [22]: 3.67 µM; TGI [22]: 9.13 µM; CC50 [22]: > 100 µM
c1ccc(-c2nc(Nc3ccc(-c4nc5ccccc5[nH]4)cc3)nc(N3CCOCC3)n2)cc1	119	93	1.38	6.73	3.05	1.38	6.76	3.02	-59.9	101	33.6	64	-84	-32.7	54	-52	-56	2	3.85	2	growth at 10 µM [12]: -44%; CC50 [14, 23]: 7.42 µM; CC50 [14, 24]: 7.41 µM; TGI ([14]; read-out: pTGI (converted)): 3.89 µM; growth at 0.01 µM [15]: 95%; growth at 0.01 µM [16]: 99%; growth at 0.01 µM [17]: 105%; growth at 100 µM [18]: -62%; growth at 0.01 µM [19]: 107%; growth at 0.01 µM [20]: 102%; GI50 ([21]; read-out: GI50): 0.544 µM; CC50 [21, 23]: > 100 µM; TGI ([21]; read-out: TGI): 3.12 µM; GI50 ([21]; read-out: pGI50 (converted)): 0.55 µM; CC50 [21, 24]: > 100 µM; TGI ([21]; read-out: pTGI (converted)): 3.09 µM; GI50 [22]: 1.51 µM; TGI [22]: 3.07 µM; CC50 [22]: 6.25 µM
Fc1ccc(-c2nc(Nc3ccc(-c4nc5ccccc5[nH]4)cc3)nc(N3CCOCC3)n2)cc1	100	96	1.8	7.76	3.74	1.82	7.76	3.72	-23.1	97	5.16	82	-60	-46	77	1	-20	2.05	3.95	2.04	CC50 [14, 23]: 7.63 µM; CC50 [14, 24]: 7.59 µM; TGI ([14]; read-out: pTGI (converted)): 3.98 µM; growth at 0.01 µM [15]: 98%; growth at 0.01 µM [16]: 91%; growth at 0.01 µM [17]: 102%; growth at 100 µM [18]: -33%; growth at 0.01 µM [19]: 100%; growth at 0.01 µM [20]: 97%; GI50 ([21]; read-out: GI50): 3.11 µM; CC50 [21, 23]: > 100 µM; TGI ([21]; read-out: TGI): > 100 µM; GI50 ([21]; read-out: pGI50 (converted)): 3.09 µM; CC50 [21, 24]: > 100 µM; TGI ([21]; read-out: pTGI (converted)): > 100 µM; GI50 [22]: 3.46 µM; TGI [22]: 6.66 µM; CC50 [22]: > 100 µM

Source: ChEMBL document CHEMBL3808334, “Synthesis and in vitro evaluation of novel triazine analogues as anticancer agents and their interaction studies with bovine serum albumin” (Eur J Med Chem, 2016)
